Each structure is given as a SMILES string. Activity calls are given as the source filed them. No cut-off for these calls is given here.

From ChEMBL document CHEMBL4428069, “Parallel inhibition of amino acid efflux and growth of erythrocytic Plasmodium falciparum by mefloquine and non-piperidine analogs: Implication for the mechanism of antimalarial action” (Bioorg Med Chem Lett, 2016) come the findings set out here.

For test [1], the system named is Plasmodium falciparum. The test can be described thus: Antimalarial activity against trophozoite stage of Plasmodium falciparum 3D7 infected-erythrocytes assessed as reduction in Leu efflux after 4 hrs by UPLC method. As to conditions: 3D7, 4 h. The class given is functional, organism-based. The method in brief:
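Trophozoite-stage 3D7-infected erythrocytes at 2% hematocrit and 10% parasitemia, cultured in medium lacking Leu and Val with D-norvaline as internal standard. Full concentration–response up to 1000 nM with a 4 h endpoint. Leu in the recovered conditioned medium quantified by UPLC (AccQ-Tag). Mean and standard deviation of three independent experiments.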

Test [2] deals with Plasmodium falciparum. The test can be described thus: Antimalarial activity against chloroquine/mefloquine-sensitive Plasmodium falciparum 3D7 infected-erythrocytes assessed as parasite growth inhibition after 48 to 54 hrs by SYBR green 1-based replication method. The class given is functional, organism-based. Summed up:
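Chloroquine- and mefloquine-sensitive 3D7 strain; growth inhibition measured with a SYBR Green I-based replication assay. IC50 reported as mean and standard deviation of three independent experiments.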

Test [3] has as its system Plasmodium falciparum. In words: Antimalarial activity against chloroquine-resistant, mefloquine-sensitive Plasmodium falciparum W2 assessed as parasite growth inhibition by [3H]hypoxanthine incorporation assay.
Test [4] concerns Plasmodium falciparum. In words: Antimalarial activity against trophozoite stage of Plasmodium falciparum 3D7 infected-erythrocytes assessed as reduction in Leu efflux at 160 nM after 120 mins by UPLC method. The format is functional, organism-based. Summed up:
(§1)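 Time course on 3D7-infected erythrocytes in medium lacking Leu and Val, with D-norvaline as internal standard. Exposure to 160 nM or DMSO, with conditioned medium sampled from 0 to 240 min. Leu in the medium measured by UPLC (AccQ-Tag), with a hyperbolic fit of the treated data. Points are the average of two technical replicates.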

The subject of test [5] is Plasmodium falciparum. The test can be described thus: Antimalarial activity against trophozoite stage of Plasmodium falciparum 3D7 infected-erythrocytes assessed as inhibition of Leu efflux at 160 nM after 60 mins by UPLC method. The class given is functional. As to conditions: 3D7, 4 h, in the assay text read “after 4 hrs” for “after 60 mins”. The method in brief: as §1

Test [6] deals with Plasmodium falciparum. In words: Antimalarial activity against mefloquine-sensitive Plasmodium falciparum 3D7 infected-erythrocytes assessed as parasite growth inhibition after 48 hrs by sandwich ELISA. The format is functional. As to conditions: 3D7, 48 h.

The term IC50 denotes the concentration at which inhibition is half-maximal. Consider `CC1(C)N=C(N)N=C(N)N1OCCCOc1cc(Cl)c(Cl)cc1Cl`, for which the IC50 in the test with Plasmodium falciparum [1] was more than 1000 nM.
Consider `OC(CNC12CC3CC(CC(C3)C1)C2)c1cc(C(F)(F)F)nc2c(C(F)(F)F)cccc12` (stereo not given), for which the IC50 worked out at 15 nM in the test on Plasmodium falciparum [1] and 5.9 nM in the test on Plasmodium falciparum [2].
What is called IC90 is the concentration at which the effect reaches the 90% level. Consider `CC(C)N(CC(O)c1cc(C(F)(F)F)nc2c(C(F)(F)F)cccc12)C(C)C` (stereo not given), for which the half-maximal inhibitory concentration (IC50) was 590 nM in the test with Plasmodium falciparum [1] and 350 nM with Plasmodium falciparum [2]. The IC90 with Plasmodium falciparum [3] is 12 nM.
Taken in the same sequence, the figures for `C#CCNCC(O)c1cc(C(F)(F)F)nc2c(C(F)(F)F)cccc12` (stereo not given) were 140 nM, 110 nM and 1400 nM.
For the compound `OC(CNc1ccccc1)c1cc(C(F)(F)F)nc2c(C(F)(F)F)cccc12` (stereo not given), the concentration for half-maximal inhibition (IC50) in the test on Plasmodium falciparum [1] was 2600 nM; in the test with Plasmodium falciparum [2], 2000 nM. In the test on Plasmodium falciparum [3], the concentration for an effect of 90% (IC90) is 1200 nM.
Taken in the same sequence, the figures for `CC(C)NCC(O)c1cc(C(F)(F)F)nc2c(C(F)(F)F)cccc12` (stereo not given) were 14 nM, 7.4 nM and 13 nM.
Taken in the same sequence, the figures for `OC(CNC1CCCCC1)c1cc(C(F)(F)F)nc2c(C(F)(F)F)cccc12` (stereo not given) were 9.7 nM, 3.8 nM and 6 nM.
Regarding `NCCCNCC(O)c1cc(C(F)(F)F)nc2c(C(F)(F)F)cccc12` (stereo not given), the concentration for half-maximal inhibition (IC50) in the test on Plasmodium falciparum [1] amounted to 5000 nM; in the test with Plasmodium falciparum [2], 1600 nM.
Consider `OCCNCC(O)c1cc(C(F)(F)F)nc2c(C(F)(F)F)cccc12` (stereo not given), for which the IC50 in the test on Plasmodium falciparum [1] was found to be 500 nM; in the test on Plasmodium falciparum [2] it was 340 nM. The IC90 in the test on Plasmodium falciparum [3] worked out at 710 nM.
As to `CCCCN(CCCN)CC(O)c1cc(C(F)(F)F)nc2c(C(F)(F)F)cccc12` (stereo not given), the IC50 in the test with Plasmodium falciparum [1] came out at 180 nM; in the test with Plasmodium falciparum [2], 49 nM.
The matching figures for `CCCN(CCC)CC(O)c1cc(C(F)(F)F)nc2c(C(F)(F)F)cccc12` (stereo not given): 9.3 nM and 4.7 nM.
What is called inhibition is the relative decrease from the control value, in per cent. For the compound `O[C@@H](c1cc(C(F)(F)F)nc2c(C(F)(F)F)cccc12)[C@H]1CCCCN1` [(S,R)-MEFLOQUINE], the results for the IC50 with Plasmodium falciparum [1] and in the test on Plasmodium falciparum [2] were 22 nM and 9.1 nM, respectively. In addition, in the test with Plasmodium falciparum [4], the result was Active. Also, the inhibition at 0.16 µM in the test on Plasmodium falciparum [5] turned out to be 70%. For the same compound, the concentration for an effect of 90% (IC90) with Plasmodium falciparum [3] stood at 16 nM; in the test on Plasmodium falciparum [6], 146 nM.
Turning to `C#CCCNCC(O)c1cc(C(F)(F)F)nc2c(C(F)(F)F)cccc12` (stereo not given), the IC50 in the test on Plasmodium falciparum [1] amounted to 51 nM; in the test on Plasmodium falciparum [2] it was 34 nM.
Taken in the same sequence, the figures for `OC(CNCCC1CCCC1)c1cc(C(F)(F)F)nc2c(C(F)(F)F)cccc12` (stereo not given) were 210 nM and 120 nM.
For the compound `CCOCC(O)c1cc(C(F)(F)F)nc2c(C(F)(F)F)cccc12` (stereo not given), the IC50 in the test with Plasmodium falciparum [1] and in the test on Plasmodium falciparum [2] was 22000 nM throughout.
Consider `O=C1C(O)=C([C@H]2CC[C@H](c3ccc(Cl)cc3)CC2)C(=O)c2ccccc21` [ATOVAQUONE], for which the half-inhibitory concentration (IC50) was more than 1000 nM in the test on Plasmodium falciparum [1] and 0.6 nM in the test with Plasmodium falciparum [2].
Taken in the same sequence, the figures for `C#CCCN(CCCN)CC(O)c1cc(C(F)(F)F)nc2c(C(F)(F)F)cccc12` (stereo not given) were 360 nM and 140 nM.
With `CCCNCC(O)c1cc(C(F)(F)F)nc2c(C(F)(F)F)cccc12` (stereo not given), the IC50 with Plasmodium falciparum [1] amounted to 10 nM; with Plasmodium falciparum [2], 4.2 nM. For the same compound, in the test with Plasmodium falciparum [3], the IC90 stood at 1 nM.
With `OC(CNCCc1ccccc1)c1cc(C(F)(F)F)nc2c(C(F)(F)F)cccc12` (stereo not given), the figures for the half-maximal inhibitory concentration (IC50) in the test with Plasmodium falciparum [1] and in the test with Plasmodium falciparum [2] were 13 nM and 8.5 nM, respectively. In addition, in the test with Plasmodium falciparum [3], the 90% effect concentration (IC90) is 11 nM.
The matching figures for `CN(C)CCNCC(O)c1cc(C(F)(F)F)nc2c(C(F)(F)F)cccc12` (stereo not given): 320 nM, 240 nM and 1300 nM.
Regarding `CCCCNCC(O)c1cc(C(F)(F)F)nc2c(C(F)(F)F)cccc12` (stereo not given), the half-inhibitory concentration (IC50) was 9 nM with Plasmodium falciparum [1] and 4.9 nM in the test with Plasmodium falciparum [2]. The IC90 in the test on Plasmodium falciparum [3] turned out to be 5 nM.
